# Measurements: ChEMBL document CHEMBL1150790, “Biochemical characterization of PER-2 and genetic environment of blaPER-2” (Antimicrob Agents Chemother, 2007)
# Columns and labels:
# Citrobacter freundii = experiment: Antimicrobial activity against Citrobacter freundii 33587 isolate by agar dilution method; format: functional
# In short: (§1)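 MICs were determined by agar dilution following CLSI guidelines, with inoculum applied by a Steers multipoint inoculator.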
# Escherichia coli [1] = experiment: Antimicrobial activity against Escherichia coli CAG12177 by agar dilution method; format: functional; in short: as §1
# Escherichia coli [2] = experiment: Antimicrobial activity against Escherichia coli 33587-TC9 by agar dilution method; format: functional; in short: as §1
# [3] = target: T1, PER-2 beta-lactamase (Citrobacter freundii) (UniProt A2RP81); experiment: Ratio of Kcat to Km of Citrobacter freundii PER2 beta lactamase relative to cephalothin
# T1 sequence (whole entry): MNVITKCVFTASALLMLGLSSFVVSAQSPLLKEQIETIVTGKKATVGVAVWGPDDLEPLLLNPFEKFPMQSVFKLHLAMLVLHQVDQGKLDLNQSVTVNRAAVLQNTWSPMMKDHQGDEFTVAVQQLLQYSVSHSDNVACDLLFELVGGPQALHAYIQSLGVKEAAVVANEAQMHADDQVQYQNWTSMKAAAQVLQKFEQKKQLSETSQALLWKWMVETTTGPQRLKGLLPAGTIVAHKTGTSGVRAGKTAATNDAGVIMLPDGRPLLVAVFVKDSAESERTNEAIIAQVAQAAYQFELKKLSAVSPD
# In short: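 Purified recombinant PER-2 (E. coli BL21(DE3) expression, Q-Sepharose purification) was assayed spectrophotometrically at 30°C in 500 μl. kcat and Km came from initial steady-state rates.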
# PER-2 beta-lactamase = target: T2, PER-2 beta-lactamase (Citrobacter freundii, UniProt A2RP81); experiment: Inhibition of Citrobacter freundii PER2 beta lactamase
# T2 sequence (A2RP81 whole entry): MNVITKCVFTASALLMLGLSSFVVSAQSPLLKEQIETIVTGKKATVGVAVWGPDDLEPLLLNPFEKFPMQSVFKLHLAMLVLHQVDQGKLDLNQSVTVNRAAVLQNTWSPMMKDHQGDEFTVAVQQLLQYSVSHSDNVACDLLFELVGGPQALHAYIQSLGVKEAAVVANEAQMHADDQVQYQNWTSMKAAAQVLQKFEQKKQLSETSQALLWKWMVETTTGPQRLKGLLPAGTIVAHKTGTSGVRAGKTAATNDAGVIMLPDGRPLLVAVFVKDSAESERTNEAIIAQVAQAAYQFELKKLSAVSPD
# In short: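 Purified recombinant PER-2 was incubated with the drug plus 100 μM nitrocefin as reporter substrate in 500 μl at 30°C. Residual enzyme activity was read spectrophotometrically. Apparent Km values were derived as competitive inhibitor constants (Ki).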
SMILES,MIC (Citrobacter freundii) [µg/mL],MIC (Escherichia coli [1]) [µg/mL],MIC (Escherichia coli [2]) [µg/mL],Activity [3] [%],Ki (PER-2 beta-lactamase) [nM]
CO/N=C(\C(=O)N[C@@H]1C(=O)N2C(C(=O)[O-])=C(C[N+]3(C)CCCC3)CS[C@H]12)c1csc(N)n1,16,≤ 0.063,8,3,–
CC1(C)S[C@@H]2[C@H](NC(=O)Cc3ccccc3)C(=O)N2[C@H]1C(=O)O,–,–,–,18,–
CCN1CCN(C(=O)N[C@@H](C(=O)N[C@@H]2C(=O)N3C(C(=O)O)=C(CSc4nnnn4C)CS[C@H]23)c2ccc(O)cc2)C(=O)C1=O,–,–,–,15,–
CO/N=C(\C(=O)N[C@@H]1C(=O)N2C(C(=O)O)=C(COC(N)=O)CS[C@H]12)c1ccco1,–,–,–,45,–
O=C(Cc1cccs1)N[C@@H]1C(=O)N2C(C(=O)O)=C(/C=C/c3ccc([N+](=O)[O-])cc3[N+](=O)[O-])CS[C@H]12,–,–,–,224,–
CC1(C)S[C@@H]2[C@H](NC(=O)[C@H](N)c3ccccc3)C(=O)N2[C@H]1C(=O)O [AMPICILLIN],> 512,0.25,> 512,49,–
C[C@H]1[C@H](NC(=O)/C(=N\OC(C)(C)C(=O)O)c2csc(N)n2)C(=O)N1S(=O)(=O)O [AZTREONAM],256,≤ 0.016,256,18,2000
CO/N=C(\C(=O)N[C@@H]1C(=O)N2C(C(=O)O)=C(COC(C)=O)CS[C@H]12)c1csc(N)n1 [CEFOTAXIME],64,≤ 0.063,64,113,–
CO[C@@]1(NC(=O)Cc2cccs2)C(=O)N2C(C(=O)O)=C(COC(N)=O)CS[C@@H]21 [CEFOXITIN],1,≤ 0.063,0.125,18,140
